Data as given in ChEMBL document CHEMBL1671644, “Inhibition of human immunodeficiency virus type 1 infection by the candidate microbicide dapivirine, a nonnucleoside reverse transcriptase inhibitor” (Antimicrob Agents Chemother, 2009).
Calls of active or inactive are those of the source. The rule behind the calls is not given here.

How the values were obtained:
[1] = tested on: Human immunodeficiency virus 1; experiment: Antiviral activity against HIV-1 Bal infected in human cervical tissue explants assessed as inhibition of dissemination of virus via migratory cells after 2 hrs in presence of 12.5% whole semen; assay type: functional, organism-based
Outline: (§1)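 Cervical explants were exposed to HIV-1BaL plus drug for 2 h in cervical mucus simulant or whole semen (final 12.5%), then washed. Migratory cells were cocultured with PM-1 indicator cells and infection read as p24 in coculture supernatant.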

[2] = Selectivity index, ratio of CC50 for human MT-4 cells to IC50 for HIV-1 3B; assay type: functional, MT4
[3] = tested on: Human immunodeficiency virus 1; experiment: Antiviral activity against HIV-1 Bal infected in human PM1 cells after 7 days by RT assay; assay type: functional, organism-based; conditions: Human immunodeficiency virus 1, Bal, PM1, 168 h
Outline: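 PM-1 cells (4 x 10^4/well) were infected with HIV-1BaL or HIV-1RF (200 TCID50/ml) and cultured 7 days with drug. Replication was measured as reverse transcriptase in supernatant versus untreated wells. IC50 was obtained by nonlinear regression.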

[4] = tested on: Human immunodeficiency virus 1; experiment: Antiviral activity against HIV-1 Bal infected in 1 hr compound pretreated human ectocervical explant tissue assessed as inhibition of provirus formation at 1 nM by RT-PCR; assay type: functional; conditions: Human immunodeficiency virus 1, Bal
Outline: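 Ectocervical explants were pretreated with drug for 1 h, then exposed to HIV-1BaL (two 50% tissue infectious doses, about 10^4 TCID50 on PM-1) for 2 h at 37°C with drug present. Explants were washed and cultured overnight, then cultured separately for 10 days. Tissue was proteinase K-digested and proviral LTR DNA measured by multiplex qPCR against β-actin (10 copies/10^5 cells sensitivity). Two donors, triplicate.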

[5] = tested on: Human immunodeficiency virus 1; experiment: Antiviral activity against HIV-1 subtype B V022807 infected in human MT4 cells assessed as inhibition of viral replication relative to HIV-1 3B; assay type: functional
Outline: (§2)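 Recombinant clinical HIV-1 isolates (200 TCID50/well) were tested in MT-4 cells (3 x 10^4/well) over 3–5 days, with an MTT viability read-out. IC50 was fitted by nonlinear regression. Fold change is the isolate IC50 divided by the HIV-1IIIB IC50, tested in parallel.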

[6] = tested on: Human immunodeficiency virus 1; experiment: Antiviral activity against HIV-1 subtype O V029524 harboring NNRTI A98G, V179E and Y181C mutant infected in human MT4 cells assessed as inhibition of viral replication relative to HIV-1 3B; assay type: functional
Outline: (§3)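 MT-4 cells (3 x 10^4/well) infected with site-directed mutants or recombinant clinical isolates (200 TCID50/well) with drug, cultured 3 to 5 days. Viability read by MTT colorimetric antivirogram assay. IC50 by nonlinear regression; fold change = IC50 for the test isolate / IC50 for wild-type HIV-1 IIIB tested in parallel (mean or median).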

[7] = tested on: Human immunodeficiency virus 1; experiment: Antiviral activity against HIV-1 subtype B V022811 infected in human MT4 cells assessed as inhibition of viral replication relative to HIV-1 3B; assay type: functional; outline: as §2
[8] = tested on: Human immunodeficiency virus 1; experiment: Antiviral activity against HIV-1 Bal infected in 24 hrs 100 to 1000 nM compound pretreated human ectocervical explant tissue assessed as prolonged inhibition of viral infection post compound removal measured after 4 days post compound removal; assay type: functional
Outline: (§4)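 Ectocervical explants were exposed to drug (0.01–10 µM) for 2 or 24 h at 37°C and washed. They received HIV-1BaL (2 h) on day 0, 2, 4 or 6 after drug removal, with no drug present. Read-outs at 10 days post-exposure: explant p24 ELISA, tissue proviral DNA by qPCR, and p24 in migratory cell–PM-1 cocultures. Three donors (2 h) or two donors (24 h), triplicate.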

[9] = tested on: Human immunodeficiency virus 1; experiment: Antiviral activity against HIV-1 Bal infected in 2 hrs 100 nM compound pretreated human ectocervical explant tissue assessed as prolonged inhibition of viral infection post compound removal; assay type: functional; outline: as §4
[10] = Cytotoxicity against human MT4 cells after 24 hrs by MTT assay; assay type: cell-based
[11] = tested on: Human immunodeficiency virus 1; experiment: Antiviral activity against HIV-1 3B infected in human TZM-bl cells after 24 hrs by luciferase reporter assay; conditions: Human immunodeficiency virus 1, 3B
[12] = tested on: Human immunodeficiency virus 1; experiment: Antiviral activity against HIV-1 SM034 harboring NNTRI 188L mutant infected in human MT4 cells assessed as inhibition of viral replication relative to HIV-1 3B; assay type: functional; outline: as §3
[13] = tested on: Human immunodeficiency virus 1; experiment: Antiviral activity against HIV-1 SM024 harboring NNTRI 190A mutant infected in human MT4 cells assessed as inhibition of viral replication relative to HIV-1 3B; assay type: functional; outline: as §3
[14] = tested on: Human immunodeficiency virus 1; experiment: Antiviral activity against HIV-1 Bal infected in 2 hrs 10000 nM compound pretreated human ectocervical explant tissue assessed as prolonged inhibition of viral infection post compound removal measured after 4 days post compound removal; assay type: functional; outline: as §4
[15] = tested on: Human immunodeficiency virus 1; experiment: Antiviral activity against HIV-1 Bal infected in human cervical tissue explants assessed as inhibition of dissemination of virus via migratory cells after 2 hrs in presence of 12.5% cervical mucus; assay type: functional, organism-based; outline: as §1
[16] = Toxicity against human cervical tissue explants at 1 mM after 24 hrs by MTT assay; conditions: 1000 µM
Outline: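 Uninfected ectocervical explants were exposed to drug for 2 or 24 h. Viability was measured by MTT reduction per milligram of tissue relative to unexposed explants, either immediately or after overnight culture. Three or four donors, triplicate.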

[17] = tested on: Human immunodeficiency virus 1; experiment: Antiviral activity against HIV-1 Bal infected in human cervical tissue explants assessed as inhibition of dissemination of virus via migratory cells after 2 hrs; assay type: functional, organism-based
Outline: (§5)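 Explants were pretreated with drug for 1 h, then exposed to HIV-1BaL for 2 h with drug present and washed. Cells that migrated out overnight were washed and cocultured with PM-1 cells (4 x 10^4/well) for about 10 days. Transfer was read as p24 by ELISA in coculture supernatant (detection limit 300 pg/ml). Two donors, triplicate.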

[18] = tested on: Human immunodeficiency virus 1; experiment: Antiviral activity against HIV-1 subtype CRF01_AE V029525 infected in human MT4 cells assessed as inhibition of viral replication relative to HIV-1 3B; assay type: functional; outline: as §2
[19] = tested on: Human immunodeficiency virus 1; experiment: Antiviral activity against HIV-1 subtype CRF01_AE V029521 infected in human MT4 cells assessed as inhibition of viral replication relative to HIV-1 3B; assay type: functional; outline: as §2
[20] = tested on: Human immunodeficiency virus 1; experiment: Antiviral activity against HIV-1 subtype B V022815 infected in human MT4 cells assessed as inhibition of viral replication relative to HIV-1 3B; assay type: functional; outline: as §2
[21] = tested on: Human immunodeficiency virus 1; experiment: Antiviral activity against HIV-1 subtype B V022812 harboring NNRTI V179I mutant infected in human MT4 cells assessed as inhibition of viral replication relative to HIV-1 3B; assay type: functional; outline: as §3
[22] = tested on: Human immunodeficiency virus 1; experiment: Antiviral activity against HIV-1 SM058 harboring NNTRI 227L and 106A mutant infected in human MT4 cells assessed as inhibition of viral replication relative to HIV-1 3B; assay type: functional; outline: as §3
[23] = tested on: Human immunodeficiency virus 1; experiment: Antiviral activity against HIV-1 subtype CRF02_AG V022830 infected in human MT4 cells assessed as inhibition of viral replication relative to HIV-1 3B; assay type: functional; outline: as §3
[24] = tested on: Human immunodeficiency virus 1; experiment: Antiviral activity against HIV-1 Bal infected in human PM1 cells assessed as inhibition of transmission of virus to premissive T cells at 10 uM; assay type: functional; conditions: Human immunodeficiency virus 1, Bal; outline: as §5
[25] = tested on: Human immunodeficiency virus 1; experiment: Antiviral activity against HIV-1 SF162 infected in hu-SCID mouse assessed as protection from viral infection at 225 uM; assay type: functional; conditions: Human immunodeficiency virus 1, SF162 ISOLATE

In the case of `Cc1cc(C)c(Nc2ccnc(Nc3ccc(C#N)cc3)n2)c(C)c1` [DAPIVIRINE], the inhibition [1] is reported as “Active”, the “Selectivity Index” value [2] is reported as 2389 and the IC50 [3] is reported as 6 nM. For the same molecule, the inhibition at 0.001 µM [4] was over 99%, the “Ratio IC50” value [5] was 1.1 and the “Ratio IC50” value [6] was 150. The “Ratio IC50” value [7] was 3.1, the “inhibition (INH)” value [8] was 90% and the “inhibition (INH)” value [9] was 90%. For the same molecule, the CC50 at 24 h [10] was 2150 nM, the IC50 [11] was 1 nM and the “Ratio IC50” value [12] was 47. For the same molecule, the “Ratio IC50” value [13] was 1, the “inhibition (INH)” value [14] was 90% and the inhibition [15] was “Active”. The Activity [16] was “Non-toxic”, the inhibition [17] was “Active” and the “Ratio IC50” value [18] was 2.6. For the same molecule, the “Ratio IC50” value [19] was 3.5, the “Ratio IC50” value [20] was 2.2 and the “Ratio IC50” value [21] was 2. For the same molecule, the “Ratio IC50” value [22] was 8, the “Ratio IC50” value [23] was 1.6 and the inhibition at 10 µM [24] was over 90%. For the same molecule, the inhibition in vivo at 225 µM [25] was 85.7%.
